# Activity calls are given as the source filed them. No cut-off for these calls is given here.
# How the values were obtained:
# A498 [1] = test: Antiproliferative activity against human A498 cells assessed as reduction in cell viability at 30 uM incubated for 72 hrs by MTT assay relative to control; format: functional; conditions: A498, 72 h
# In short: (§1)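 MTT read-out. Cells seeded at 1,000-2,200/well, grown 12 hr at 37 °C, then compound added for 72 hr. MTT for 4 hr, formazan dissolved in DMSO, absorbance at 490 nm. Untreated-cell OD taken as 100% proliferation; inhibition reported at 30 μM.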
# [2] = biological target: Speckle-type POZ protein (Homo sapiens) (UniProt O43791); test: Binding affinity to recombinant N-terminal GST/His-tagged MATH binding domain SPOP (unknown origin) expressed in Escherichia coli BL21 (DE3) assessed as change in melting temperature at 20 fold compound incubated for 15 mins by nano differential scanning fluorimetry (reference value: -3.8 degreeC)
# OS-RC-2 [3] = test: Antiproliferative activity against human OS-RC2 cells assessed as reduction in cell viability incubated for 72 hrs by MTT assay; format: functional, cell-based; conditions: OS-RC-2, 72 h
# In short: (§2)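 MTT read-out. Cells seeded at 1,000-2,200/well, grown 12 hr at 37 °C before compound, then exposed 72 hr. MTT for 4 hr, formazan dissolved in DMSO, A490 read. Untreated cells = 100% proliferation. IC50 quantitated; mean ± SD, n = 3.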
# [4] = biological target: Speckle-type POZ protein (Homo sapiens) (UniProt O43791); test: Inhibition of SPOP signalling in human OS-RC2 cells assessed as accumulation of PTEN at 5 to 15 uM incubated for 12 hrs by Western blot analysis; format: cell-based
# A498 [5] = test: Antiproliferative activity against human A498 cells assessed as reduction in cell viability incubated for 72 hrs by MTT assay; format: functional, cell-based; conditions: A498, 72 h; in short: as §2
# [6] = biological target: Speckle-type POZ protein (Homo sapiens) (UniProt O43791); test: Binding affinity to recombinant N-terminal GST/His-tagged MATH binding domain SPOP (unknown origin) expressed in Escherichia coli BL21 (DE3) assessed as change in melting temperature at 10 fold compound incubated for 15 mins by nano differential scanning fluorimetry (reference value: -1.7 degreeC)
# [7] = biological target: Speckle-type POZ protein (Homo sapiens) (UniProt O43791); test: Binding affinity to recombinant N-terminal GST/His-tagged SPOP (unknown origin) MATH binding domain expressed in Escherichia coli BL21 (DE3) assessed as change in melting temperature at 5 fold compound by SYPRO Orange dye based differential scanning fluorimetry (reference value: -1.7 degreeC)
# OS-RC-2 [8] = test: Antiproliferative activity against human OS-RC2 cells assessed as reduction in cell viability at 30 uM incubated for 72 hrs by MTT assay relative to control; format: functional; conditions: OS-RC-2, 72 h; in short: as §1
# OS-RC-2 [9] = test: Inhibition of colony formation in human OS-RC2 cells at 1 to 5 uM incubated for 12 days by crystal violet dye based assay; format: functional, cell-based
# In short: (§3)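 Cells seeded at 1,000/well, grown 12 days at 37 °C, 5% CO2, medium renewed every 3 days. Fixed with 10% acetic acid/10% methanol for 15 min, stained with 1% crystal violet for 10 min.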
# [10] = Solubility of compound in cell culture medium in presence of 0.2 % DMSO; format: physicochemical
# In short: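 Solubility determined in cell culture medium containing 0.2% DMSO.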
# A498 [11] = test: Inhibition of colony formation in human A498 cells at 1 to 5 uM incubated for 12 days by crystal violet dye based assay; format: functional, cell-based; in short: as §3
# [12] = biological target: Speckle-type POZ protein (Homo sapiens) (UniProt O43791); test: Binding affinity to recombinant N-terminal GST/His-tagged SPOP (unknown origin) MATH binding domain expressed in Escherichia coli BL21 (DE3) assessed as change in melting temperature at 10 fold compound by SYPRO Orange dye based differential scanning fluorimetry (reference value: -1.7 degreeC)
# [13] = biological target: Speckle-type POZ protein (Homo sapiens) (UniProt O43791); test: Binding affinity to recombinant N-terminal GST/His-tagged SPOP (unknown origin) MATH binding domain expressed in Escherichia coli BL21 (DE3) assessed as change in melting temperature at 1 fold compound by SYPRO Orange dye based differential scanning fluorimetry (reference value: -1.7 degreeC)
# Speckle-type POZ protein (Homo sapiens), sequence (O43791 whole entry, the tested form may be a part): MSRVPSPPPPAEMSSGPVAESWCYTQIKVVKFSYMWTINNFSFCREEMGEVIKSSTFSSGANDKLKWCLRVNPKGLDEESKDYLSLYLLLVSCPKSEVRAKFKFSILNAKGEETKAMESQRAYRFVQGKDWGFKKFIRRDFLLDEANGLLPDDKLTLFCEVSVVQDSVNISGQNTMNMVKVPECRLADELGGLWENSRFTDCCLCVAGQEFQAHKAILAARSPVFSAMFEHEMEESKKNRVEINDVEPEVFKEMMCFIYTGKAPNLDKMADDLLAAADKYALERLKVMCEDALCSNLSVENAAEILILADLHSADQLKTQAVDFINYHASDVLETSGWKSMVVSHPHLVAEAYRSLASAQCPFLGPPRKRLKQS
ΔTm [2] [°C],inhibition [4],ΔTm [6] [°C],ΔTm [7] [°C],solubility [10] [µM],ΔTm [12] [°C],ΔTm [13] [°C],Structure (SMILES),inhibition at 30 µM (A498 [1]) [%],IC50 (OS-RC-2 [3]) [µM],IC50 (A498 [5]) [µM],inhibition at 30 µM (OS-RC-2 [8]) [%],inhibition (OS-RC-2 [9]),inhibition (A498 [11])
3.5,,2.3,1.3,5 to 10,,,Cc1cccn2c(=O)c3cc(C(=O)NCCCN4CCOCC4)c(=N)n(CCc4ccc(Br)cc4)c3nc12,89,5,3,96,Active,Active
2.7,Active,2.7,,,,,Cc1cccn2c(=O)c3cc(C(=O)NC4CCCCC4)c(=N)n(CCc4cccs4)c3nc12,90,5.9,6.3,90,,
0.2,,0,0.3,,0.3,0,Cc1cccn2c(=O)c3cc(C(=O)NCc4cccnc4)c(=N)n(CCCN4CCOCC4)c3nc12,,> 50,> 50,,,

# Continued, compound first:
Structure (SMILES),ΔTm [2] [°C],inhibition [4],ΔTm [6] [°C],ΔTm [7] [°C],solubility [10] [µM],ΔTm [12] [°C],ΔTm [13] [°C],inhibition at 30 µM (A498 [1]) [%],IC50 (OS-RC-2 [3]) [µM],IC50 (A498 [5]) [µM],inhibition at 30 µM (OS-RC-2 [8]) [%],inhibition (OS-RC-2 [9]),inhibition (A498 [11])
Cc1cccn2c(=O)c3cc(C(=O)NCCCN4CCOCC4)c(=N)n(CCc4cccc(F)c4)c3nc12,5.3,Active,3.7,4,,,,89,4.6,2.4,92,,
Cc1cccn2c(=O)c3cc(C(=O)NCCCN4CCOCC4)c(=N)n(CCc4ccccc4)c3nc12,4,,2.8,3,30 to 45,,,88,5.8,2.7,90,Active,Active
Cc1cccn2c(=O)c3cc(C(=O)NCCCN4CCOCC4)c(=N)n(CCc4cccs4)c3nc12,5.1,Active,3.2,,,,,90,7.6,2.6,82,,
COc1ccc(CCNC(=O)c2cc3c(=O)n4cccc(C)c4nc3n(CCc3cccs3)c2=N)cc1,,Active,,,2.5 to 5,,,87,4.2,2.8,75,Active,Active
COc1ccc(CCn2c(=N)c(C(=O)NCCCN3CCOCC3)cc3c(=O)n4cccc(C)c4nc32)cc1,3.6,,2.5,2.7,,,,90,6.5,2.8,88,,

# Source: ChEMBL document CHEMBL4402603, “Structure-Activity Relationship of SPOP Inhibitors against Kidney Cancer” (J Med Chem, 2020)
